{"source": "ChEMBL document CHEMBL1268863", "about": "“Bioactive Cycloperoxides Isolated from the Puerto Rican Sponge Plakortis halichondrioides” (J Nat Prod, 2010)", "key": {"DU-145 [1]": {"test_system": "DU-145", "assay": "Cytotoxicity against human DU145 cells after 48 hrs by MTT assay", "assay_type": "functional, cell-based", "conditions": "DU-145, 48 h", "method_in_brief": "(§1)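 Cells cultured in RPMI-1640 or DMEM with 10% FBS and penicillin/streptomycin at 37 °C, 5% CO2, then seeded at 5,000/well and left overnight. Compound given at 0.1, 0.5, 1, 5, 10, 20 and 50 µM for 48 h with a DMSO vehicle control. Viability read by MTS formazan absorbance at 490 nm, in quadruplicate, and IC50 derived from the dose series.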"}, "DU-145 [2]": {"test_system": "DU-145", "assay": "Cytotoxicity against human DU145 cells at 10 uM after 48 hrs […]", "assay_type": "functional"}, "A2058 [3]": {"test_system": "A2058", "assay": "Cytotoxicity against human A2058 cells after 48 hrs by MTT assay", "assay_type": "functional, cell-based", "conditions": "A2058, 48 h", "method_in_brief": "as §1"}, "[4]": {"test_system": "Mycobacterium tuberculosis", "assay": "Antimycobacterial activity Mycobacterium tuberculosis H37Rv", "assay_type": "functional, organism-based"}, "Plasmodium falciparum": {"test_system": "Plasmodium falciparum", "assay": "Antimicrobial activity against chloroquine-resistant Plasmodium falciparum W2", "assay_type": "functional, organism-based", "method_in_brief": "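Chloroquine-resistant W2 strain tested, with chloroquine as positive control; IC50 reported in µg/mL.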"}, "A2058 [5]": {"test_system": "A2058", "assay": "Cytotoxicity against human A2058 cells at 10 uM after 48 hrs […]", "assay_type": "functional"}}}
{"smiles": "CCCCCCCCCCCCCCCC[C@]1(C)C[C@@](C)(O)CC(=O)O1", "values": [{"measurement": "IC50", "setting": "DU-145 [1]", "result": "> 10", "unit": "µM"}, {"measurement": "Activity", "setting": "DU-145 [2]", "result": 102, "unit": "%"}, {"measurement": "IC50", "setting": "A2058 [3]", "result": "> 10", "unit": "µM"}, {"measurement": "IC50", "setting": "[4]", "result": 30, "unit": "µg/mL"}, {"measurement": "IC50", "setting": "Plasmodium falciparum", "result": "> 10", "unit": "µg/mL"}, {"measurement": "Activity", "setting": "A2058 [5]", "result": 60, "unit": "%"}]}
{"smiles": "C[C@]1(CC(=O)O)C[C@@](C)(CCCCCCCCC(=O)O)OO1", "note": "[EPIPLAKINIDIOIC ACID]", "values": [{"measurement": "IC50", "setting": "DU-145 [1]", "result": 4, "unit": "µM"}, {"measurement": "Activity", "setting": "DU-145 [2]", "result": 31, "unit": "%"}, {"measurement": "IC50", "setting": "A2058 [3]", "result": 3, "unit": "µM"}, {"measurement": "IC50", "setting": "Plasmodium falciparum", "result": 0.3, "unit": "µg/mL"}, {"measurement": "Activity", "setting": "A2058 [5]", "result": 23, "unit": "%"}]}
{"smiles": "C[C@@](O)(CCCCCCCCCc1ccc(O)cc1)C[C@]1(C)OC(=O)C[C@@H]1O", "values": [{"measurement": "IC50", "setting": "DU-145 [1]", "result": "> 10", "unit": "µM"}, {"measurement": "Activity", "setting": "DU-145 [2]", "result": 95, "unit": "%"}, {"measurement": "IC50", "setting": "A2058 [3]", "result": "> 10", "unit": "µM"}, {"measurement": "IC50", "setting": "Plasmodium falciparum", "result": 7, "unit": "µg/mL"}, {"measurement": "Activity", "setting": "A2058 [5]", "result": 81, "unit": "%"}]}
{"smiles": "CCCCCCCCCCCCCCCC[C@@](C)(O)C[C@]1(C)OC(=O)C[C@@H]1O", "values": [{"measurement": "IC50", "setting": "DU-145 [1]", "result": 24, "unit": "µM"}, {"measurement": "Activity", "setting": "DU-145 [2]", "result": 79, "unit": "%"}, {"measurement": "IC50", "setting": "A2058 [3]", "result": 24, "unit": "µM"}, {"measurement": "IC50", "setting": "[4]", "result": 13, "unit": "µg/mL"}, {"measurement": "IC50", "setting": "Plasmodium falciparum", "result": 0.6, "unit": "µg/mL"}, {"measurement": "Activity", "setting": "A2058 [5]", "result": 75, "unit": "%"}]}
{"smiles": "CC/C=C/C=C/C=C/CCCCCCCC[C@]1(C)C[C@]2(C)OC(=O)C[C@@H]2OO1", "note": "[PLAKORTOLIDE J]", "values": [{"measurement": "IC50", "setting": "DU-145 [1]", "result": "> 10", "unit": "µM"}, {"measurement": "Activity", "setting": "DU-145 [2]", "result": 112, "unit": "%"}, {"measurement": "IC50", "setting": "A2058 [3]", "result": "> 10", "unit": "µM"}, {"measurement": "IC50", "setting": "[4]", "result": 71, "unit": "µg/mL"}, {"measurement": "IC50", "setting": "Plasmodium falciparum", "result": "> 10", "unit": "µg/mL"}, {"measurement": "Activity", "setting": "A2058 [5]", "result": 106, "unit": "%"}]}
{"smiles": "CCCCCCCCCCCCCCCC[C@@](C)(O)C[C@](C)(O)CC(=O)OC", "values": [{"measurement": "IC50", "setting": "DU-145 [1]", "result": "> 10", "unit": "µM"}, {"measurement": "Activity", "setting": "DU-145 [2]", "result": 81, "unit": "%"}, {"measurement": "IC50", "setting": "A2058 [3]", "result": "> 10", "unit": "µM"}, {"measurement": "IC50", "setting": "Plasmodium falciparum", "result": "> 10", "unit": "µg/mL"}, {"measurement": "Activity", "setting": "A2058 [5]", "result": 79, "unit": "%"}]}
{"smiles": "CCCCCCCCCCCCCCCC[C@]1(C)C[C@@](C)(CC(=O)OC)OO1", "values": [{"measurement": "IC50", "setting": "DU-145 [1]", "result": 8, "unit": "µM"}, {"measurement": "Activity", "setting": "DU-145 [2]", "result": 38, "unit": "%"}, {"measurement": "IC50", "setting": "A2058 [3]", "result": "> 10", "unit": "µM"}, {"measurement": "IC50", "setting": "Plasmodium falciparum", "result": "> 10", "unit": "µg/mL"}, {"measurement": "Activity", "setting": "A2058 [5]", "result": 69, "unit": "%"}]}
{"smiles": "CC/C=C/C=C/C=C/CCCCCCCC[C@]1(C)C[C@@](C)(CC(=O)OC)OO1", "note": "[EPIPLAKINIC ACID F METHYL ESTER]", "values": [{"measurement": "IC50", "setting": "DU-145 [1]", "result": "> 10", "unit": "µM"}, {"measurement": "Activity", "setting": "DU-145 [2]", "result": 92, "unit": "%"}, {"measurement": "IC50", "setting": "A2058 [3]", "result": "> 10", "unit": "µM"}, {"measurement": "IC50", "setting": "[4]", "result": 62, "unit": "µg/mL"}, {"measurement": "IC50", "setting": "Plasmodium falciparum", "result": 4, "unit": "µg/mL"}, {"measurement": "Activity", "setting": "A2058 [5]", "result": 86, "unit": "%"}]}
{"smiles": "CCCCCCCCCCCCCCCC[C@]1(C)C[C@]2(C)OC(=O)C[C@@H]2OO1", "values": [{"measurement": "IC50", "setting": "DU-145 [1]", "result": 2, "unit": "µM"}, {"measurement": "Activity", "setting": "DU-145 [2]", "result": 13, "unit": "%"}, {"measurement": "IC50", "setting": "A2058 [3]", "result": 0.8, "unit": "µM"}, {"measurement": "IC50", "setting": "[4]", "result": 68, "unit": "µg/mL"}, {"measurement": "IC50", "setting": "Plasmodium falciparum", "result": 0.3, "unit": "µg/mL"}, {"measurement": "Activity", "setting": "A2058 [5]", "result": 8, "unit": "%"}]}
{"smiles": "CC/C=C/C=C/C=C/CCCCCCCC[C@@]1(C)C[C@](C)(CC(=O)O)OO1", "note": "[EPIPLAKINIC ACID F]", "values": [{"measurement": "IC50", "setting": "DU-145 [1]", "result": 1, "unit": "µM"}, {"measurement": "Activity", "setting": "DU-145 [2]", "result": 15, "unit": "%"}, {"measurement": "IC50", "setting": "A2058 [3]", "result": "> 10", "unit": "µM"}, {"measurement": "IC50", "setting": "[4]", "result": 92, "unit": "µg/mL"}, {"measurement": "IC50", "setting": "Plasmodium falciparum", "result": 3, "unit": "µg/mL"}, {"measurement": "Activity", "setting": "A2058 [5]", "result": 51, "unit": "%"}]}
{"smiles": "C[C@@]1(CCCCCCCCCc2ccc(O)cc2)C[C@]2(C)OC(=O)C[C@@H]2OO1", "note": "[PLAKORTOLIDE F]", "values": [{"measurement": "IC50", "setting": "DU-145 [1]", "result": "> 10", "unit": "µM"}, {"measurement": "Activity", "setting": "DU-145 [2]", "result": 62, "unit": "%"}, {"measurement": "IC50", "setting": "A2058 [3]", "result": "> 10", "unit": "µM"}, {"measurement": "IC50", "setting": "[4]", "result": 59, "unit": "µg/mL"}, {"measurement": "Activity", "setting": "A2058 [5]", "result": 71, "unit": "%"}]}
